Key:
[1] = system: human hepatocellular liver carcinoma HepG2 cells; assay: Cell Counting Kit-8 cytotoxicity assay, HepG2; format: cell-based; settings: HepG2, 48 h
In short: (§1)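 Cells were seeded at 5×10^3 per well in DMEM with 10% FBS, 100 μg/mL streptomycin and 100 IU/mL penicillin, then held 24 h at 37°C under 5% CO2. Medium was replaced with test compound at CA4-equivalent concentrations of 0.0025, 0.025, 0.25, 2.5, 25, 125 and 250 μM for 48 h. Then 10% CCK-8 was added for 1.5 h at 37°C and A450 read. Viability was calculated against control and blank wells, and IC50 derived.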

mouse sarcoma S180 cells = assay: Cell Counting Kit-8 cytotoxicity assay, S180; format: cell-based; settings: S-180, 48 h
In short: as §1

[2] = system: human breast adenocarcinoma MCF-7 cells; assay: Cell Counting Kit-8 cytotoxicity assay, MCF-7; format: cell-based; settings: MCF7, 48 h
In short: as §1

[3] = In vivo pharmacokinetics after tail vein injection; settings: 2 h following injection, SD rats
In short: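 Male rats (180–200 g) were fasted 12 h, then dosed into the tail vein at drug-equivalent 28 mg/kg of phosphate prodrug. Orbital-vein blood was taken at 2, 5, 10, 15, 20, 30 and 45 min and at 1, 1.5, 2, 4, 6 and 10 h, into heparinized vials. Plasma was separated (4,000 rpm, 10 min), stored at −20°C, and prodrug and released parent drug were quantified by HPLC. n=6, mean ± SD.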

[4] = In vivo biodistribution in S180 tumor-bearing mice; settings: iv, drug-equivalent doses of 28 mg/kg CA4P, heart, kidney, liver, spleen, lung

COc1ccc(/C=C\c2cc(OC)c(OC)c(OC)c2)cc1O [CA4, combretastatin A4]
IC50 [1]: 64 ± 6 nM | IC50 (mouse sarcoma S180 cells): < 1 nM | IC50 [2]: 4 ± 2 nM

COc1ccc(/C=C\c2cc(OC)c(OC)c(OC)c2)cc1OP(=O)(O)O [CA4P, combretastatin A4 phosphate]
IC50 [1]: 179 ± 53 nM | Detection of prodrug in plasma [3]: could not be detected | IC50 (mouse sarcoma S180 cells): < 1 nM | IC50 [2]: 50 ± 8 nM | Tissue detection of prodrug [4]: could be detected in the heart, liver, spleen, lung, kidney, and tumor
